Results reported in ChEMBL document CHEMBL4513216, “Probing the Open Global Health Chemical Diversity Library for Multistage-Active Starting Points for Next-Generation Antimalarials” (ACS Infect Dis, 2020).

Assay: Toxicity liver stage against HepG2, at 10uM
Format: cell-based
Design: test concentration 10 uM, cell line HepG2-A16-CD81EGFP
Details: human, HepG2-A16-CD81EGFP cells; read-out: INHIBITION
In short: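 Uninfected HepG2-A16-CD81EGFP cells, 3 × 10^3 per well, 1536-well, plated on prespotted compound at 10 μM final, parasite-free screening media added to match infected plates; puromycin 10 μM positive, DMSO 0.5% negative; run in parallel with 48 h PbLuc assay at 37 °C, 5% CO2; viability by CellTiter-Glo luminescence, normalized to controls.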

| Structure (SMILES) | cytotoxicity at 10 µM [%] |
| --- | --- |
| CNc1nc2cn(C3CCCC3)c(=O)c-2c[nH]1 | 7.17 |
| Cc1ccccc1CSc1nc(=O)n(CCO)c2c1CCC2 | 20.6 |
| COCCN1CCC(CNC(=O)C2(S(C)(=O)=O)CCCC2)CC1 | -9.61 |
| Cc1cc(C2CCCN(C(=O)COc3cc(F)ccc3F)C2)n[nH]1 (configuration not stated) | -1.3 |
| O=C(CCOCC(F)(F)F)N1CCCC1c1noc(C2CC2)n1 (configuration not stated) | 0.111 |
| c1cc(CNCc2ccnc(N3CCCC3)c2)c2c(c1)OCCO2 | 3.64 |
| Cc1cnn(CCNC(C)C(=O)Nc2ccc(Cl)cn2)c1 (configuration not stated) | 0.858 |
| CN(C)C1Cc2ccccc2N(S(=O)(=O)c2ccc(C#N)cc2)C1 (configuration not stated) | 2.91 |
| CN(C)S(=O)(=O)N1CCCC(c2nccn2Cc2cccnc2)C1 (configuration not stated) | 4.61 |
| Cc1cc(Nc2cnccn2)nc(C2CCCN(CCO)C2)n1 (configuration not stated) | -5.87 |
| Cc1[nH]ncc1C(C)NCc1ccc(F)cc1 (configuration not stated) | 3.28 |
| Cc1cnn(CC(C)NCc2csc(-c3cnn(C)c3)n2)c1 (configuration not stated) | 5.32 |
| N#Cc1ccnc(N2CCN(CC(O)c3cccc(F)c3)CC2)c1 (configuration not stated) | 3.15 |
| CCSCCn1cc(-c2ncc[nH]2)nn1 | -41.4 |
| COC(=O)C(C)N1CCCc2cc(OC)ccc2C1 (configuration not stated) | 11 |
| COc1cccc2c1OCCCN(Cc1c[nH]nc1C(=O)O)C2 | 6.5 |
| COCC(=O)N1CC[C@@H]2CN(Cc3cccnc3)S(=O)(=O)[C@@H]2CC1 | -113 |
| COc1ccccc1CCC(=O)N1CCCC(OCc2cccnc2)C1 (configuration not stated) | 2.98 |
| N#CCCN(CC(=O)Nc1ccc(Br)cc1Cl)Cc1cccnc1 | 11 |
| COC(=O)N1CCN(Cc2csc(-c3ncccn3)n2)CC1 | -7.53 |
| Cc1nc2ccccc2nc1CN1CCCCC1Cn1cncn1 (configuration not stated) | -7.36 |
| O=C1CCCN1Cc1ccc(C(=O)N2CCCC2c2cccs2)cc1 (configuration not stated) | 3.78 |
| Cc1cccc(CN2CCCC(O)(CNCc3cccc(F)c3)C2=O)c1 (configuration not stated) | -12.1 |

| Structure (SMILES) | cytotoxicity at 10 µM [%] |
| --- | --- |
| CC(O)c1cn(CC2CCN(C(=O)c3cscn3)CC2)nn1 (configuration not stated) | 1.83 |
| CC(C)(CNC(=O)COc1cccc(F)c1)C(N)=O | -4.89 |
| CCN(Cc1c(F)cccc1Cl)c1cc(C2CCNCC2)nc(C)n1 | 5.16 |
| COc1c(C2SCC(=O)Nc3[nH]ncc32)cc2c(c1OC)OCO2 (configuration not stated) | 0.219 |
| Cc1ncc(CN2CCOC(c3ccc(-c4ccccc4F)cn3)C2)s1 (configuration not stated) | -35.7 |
| CN(CCc1ccncc1)CCc1nccs1 | 1.8 |
| CC(C)N1CC(C(=O)N2CCc3c(nc(CC4CC4)[nH]c3=O)C2)CC1=O (configuration not stated) | -8.25 |
| Cc1csc(N(C)C(=O)C(c2c(F)cccc2Cl)N(C)C)n1 (configuration not stated) | -44.3 |
| O=C(c1ccc(Cn2cnnn2)cc1)N1CCC(c2ccncc2)CC1 | 0.571 |
| CC(C)NC(=O)NCCCc1cccc(F)c1 | -0.0328 |
| CCc1cc(NC2CCC(N)CC2)n2nc(C)c(C)c2n1 (configuration not stated) | -4.33 |
| CC(=O)N1CCC(NC(=O)Cc2nc3nc(C)cc(C)n3n2)CC1 | 8.52 |
| CCS(=O)(=O)c1ccccc1N1CCC(NC(=O)NC2CCCC2)CC1 | -16 |
| CCC(NC(=O)c1ccc(COC)o1)c1nc(C(F)(F)F)cs1 (configuration not stated) | 2.91 |
| CCC(C(=O)NCCc1nc(C)cc(C(F)(F)F)n1)n1cccn1 (configuration not stated) | -9.77 |
| CCNC(=O)c1cccc(CNC(=O)c2cnc(C(C)(C)C)s2)c1 | -0.969 |
| Cn1c2c(c(=O)n1C)CN(C(=O)c1cccc(F)c1)CCC2 | -101 |
| CC(C)(O)CCc1ccc(C(=O)NCC2CCCOC2)cc1 (configuration not stated) | 0.445 |
| Cn1cc(C(=O)Nc2ccc(CC(=O)NCC(F)(F)F)cc2)nn1 | 10.8 |
| CCc1cnc(CN2CCC(N(C)Cc3noc(C4CC4)n3)C2)o1 (configuration not stated) | -10.2 |
| CCC(C(=O)NCc1ccncc1)N(c1ccc(F)cc1)S(C)(=O)=O (configuration not stated) | -5.48 |
| CCc1nc(CC(=O)N2CCC(C(=O)N(CC)CC)CC2)cs1 | -1.42 |
| O=C(NC1CCS(=O)(=O)c2ccccc21)c1cccs1 (configuration not stated) | -0.0399 |

| Structure (SMILES) | cytotoxicity at 10 µM [%] |
| --- | --- |
| COCCOc1ccc(NC(=O)N2CCOC(C(N)=O)C2)cc1F (configuration not stated) | -140 |
| CC(C)Cn1cc(NC(=O)NCC2CCN(c3ccccc3)C2)cn1 (configuration not stated) | 2.53 |
| Cc1ccc(N2CCC3(CCCN(C(=O)c4cnccn4)C3)C2)nn1 (configuration not stated) | 1.14 |
| Cc1ccc(C(=O)N2CCCC(Cn3cc(C(C)(C)N)nn3)C2)s1 (configuration not stated) | -19.1 |
| COc1ccc(CCc2nnc(NC(=O)C3CC34CCC4)s2)cc1OC (configuration not stated) | -0.095 |
| c1cc(-c2nnc([C@H]3CCN(C4CCOCC4)C3)o2)ccn1 | -61.3 |
| CCN(Cc1noc(CC(C)C)n1)Cc1ccccc1OCC(=O)O | -49 |
| O=C1CC2(CCCC2)C(=O)N1CC(O)COCc1ccccc1F (configuration not stated) | 0.927 |
| C[S+]([O-])CCCNCc1cc(F)ccc1Br (configuration not stated) | 0.732 |
| COc1nc2c(cc1C(=O)NC(C)Cc1cnccn1)CCC2 (configuration not stated) | -135 |
| COc1ccc(Cl)cc1NCC(=O)NCc1cccnc1OC | -10.3 |
| CC(C)c1cc(NC2CCCN(C(=O)c3cccs3)C2)ncn1 (configuration not stated) | -7.55 |
| CNC(=O)CCOC(=O)c1cccc(-n2ccc(C(F)(F)F)n2)c1 | -41.9 |
| CC(C)(C)NC(=O)CN1CCNCC1 | -143 |
| NC(=O)CN1CC[C@@]2(O)CCCC[C@H]2[C@@H]1c1ccc2c(c1)OCO2 | 3.26 |
| COc1cc(F)ccc1N(C)Cc1cccnc1 | -3.47 |
| Cc1ccc(CCCC(=O)N(C)CCN2CCOCC2)cc1 | -2.75 |
| COc1ccc(Cc2nc3c([nH]2)CC(C)(C)CNC3=O)cc1OC | -3.04 |
| O=C(O)[C@@H]1CN(C(=O)CSCCN2CCCC2)C[C@H]1c1ccccc1 | -12.1 |
| O=C(O)[C@]12CCCN(Cc3ccoc3)C[C@H]1CN(c1ncccn1)C2 | 7.37 |
| O=C(c1ccoc1)N1CCc2c(COCc3ccncc3)cncc2C1 | 8.1 |
| COCCN(Cc1sccc1C)C(=O)C1CCCN(C(N)=O)C1 (configuration not stated) | -4.7 |
| Cc1nnc(NCc2ccccc2Cl)c(C#N)c1C | -5.06 |

| Structure (SMILES) | cytotoxicity at 10 µM [%] |
| --- | --- |
| c1csc(-c2noc(CNC3CCc4ncnn4C3)n2)c1 (configuration not stated) | -9.3 |
| Cn1ccc(C(=O)N2C[C@@H]3CCN(c4cccnc4)C[C@@H]3C2)n1 | -106 |
| CC1CCC2(CC1)Nc1ccccc1CO2 (configuration not stated) | 4.81 |
| CC(C)Cc1nc(CN2CCCC2Cn2cncn2)no1 (configuration not stated) | -8.66 |
| CCn1c(C2CCCN(Cc3ccc4ccccc4n3)C2)nn(C)c1=O (configuration not stated) | 0.687 |
| CC(C)(C)c1nc(CN(CCO)Cc2cc(Br)ccc2F)no1 | 8.52 |
| N#CCCCn1nnnc1Cc1ccc(Br)cc1 | 1.56 |
| Cc1cc(C2CCCN(C(=O)c3c(C)noc3C)C2)n[nH]1 (configuration not stated) | -6.63 |
| COc1cc(OC)c(C2CC(=O)Oc3cc(C)[nH]c(=O)c32)c(OC)c1 (configuration not stated) | -6.24 |
| NC(=O)C1CCN(C(=O)Cc2cnc(-c3c(Cl)cccc3Cl)s2)CC1 | -2.23 |
| O=S(=O)(N[C@@H]1CCO[C@]2(CCN(CC3CCOCC3)C2)C1)C1CC1 | -142 |
| CC1CCCN(S(=O)(=O)NCCNC(=O)c2ncccc2O)C1 (configuration not stated) | 3.07 |
| Cc1ncc2c(n1)CN(CC(=O)Nc1cc(C)on1)CC2 | -12.4 |
| Cc1nn(C)c2c(N3CCN(C(=O)C4CCCO4)CC3)ncnc12 (configuration not stated) | 6.42 |
| CCN1CCC2(CC1)CN(CCO)c1ccccc12 | -0.173 |
| COc1ccccc1C(C)NC(=O)N1CCN(Cc2ccc(Br)s2)CC1 (configuration not stated) | 10.5 |
| O=C(C1CC1)N1CCN(C(=O)CSc2ccccn2)[C@H]2CS(=O)(=O)C[C@H]21 | -24.6 |
| Cc1cn(Cc2ccccc2)nc1N | -4.66 |
| CC(NC(=O)N1CCC1)c1ccc(S(C)(=O)=O)cc1 (configuration not stated) | -4.22 |
| COCCN(Cc1cnn(C)c1)C(=O)C1COc2c(cccc2OC)C1 (configuration not stated) | -11.9 |
| Cc1cc(C(=O)N2C[C@@H](CN3CCCCC3)[C@@H](CO)C2)ccc1O | 0.251 |
| Cc1ccc(S(=O)(=O)NC(=O)COc2cccc(C(N)=O)c2)s1 | -12.7 |
| Cc1nc(C)c(C(=O)NCCNc2ncccc2C(F)(F)F)s1 | -3.08 |

| Structure (SMILES) | cytotoxicity at 10 µM [%] |
| --- | --- |
| COCc1ccc(C(=O)N2CCC(c3cc4ncc(C)nc4[nH]3)C2)cc1 (configuration not stated) | -25.6 |
| CC(C(=O)NCCOc1ccccc1)n1cncn1 (configuration not stated) | -6.85 |
| O=C(Nc1cccnc1)[C@H]1C[C@H]2OCC[C@H]2N(C(=O)c2ccsc2)C1 | -1.24 |
| CC(C)Nc1nc2c(c(NC3CC3)n1)CN(C(=O)c1ccsc1)CC2 | -27.2 |
| CCc1ccccc1Nc1noc2c1CN(C(=O)CNC(C)=O)CC2 | -20.1 |
| CCc1cn[nH]c1C1CCN(C(=O)c2cccc(O)c2C)CC1 | 2.28 |
| Cn1cc(CN2CCC(F)(F)C3(CCN(c4cnccn4)C3)C2)cn1 (configuration not stated) | -9.93 |
| CCOc1ccnc(N2CCN(C(=O)c3ccc(OC)cc3)CC2)n1 | -15.6 |
| Cc1cnccc1CN1C[C@@H](O)[C@H](Oc2cccc(F)c2)C1 | 2.21 |
| CN(Cc1ccc(F)cc1)C(=O)CN1CCCCC1Cn1cncn1 (configuration not stated) | 0.108 |
| Nc1cccnc1N1CCC(c2ccccc2)CC1 | -5.2 |
| Cc1cnn(CCNCC(=O)NCCOc2ccccc2)c1 | -14 |
| Cc1nccc(-c2cccc(NCC(=O)N3CCOCC3)c2)n1 | -0.269 |
| CC1c2ncc(COCC3CC3)n2CCN1C (configuration not stated) | 7.83 |
| CCN1CCN(C(C)CNC(=O)Nc2nnc(C)s2)CC1 (configuration not stated) | -12.2 |
| Cn1nc(C(=O)N2CCCC(n3cncn3)C2)ccc1=O (configuration not stated) | -17.4 |
| Cc1nc(CN2C(=O)CC[C@@H]3[C@H]2CCN3C(=O)c2ccno2)cs1 | -82.7 |
| Cc1ccnn1C(C)C(=O)Nc1cc(-c2ccncc2)[nH]n1 (configuration not stated) | -10.7 |
| CC(=O)N1CCN(C(=O)C2SCCc3sccc32)CC1 (configuration not stated) | -11.5 |
| O=C(c1nc(COc2ccc3c(c2)OCO3)no1)N1CCCC1 | 10.3 |
